ChEMBL document CHEMBL1145087 (J Med Chem, 2003)

What was measured:
Glucocorticoid receptor [1] = target: T1, Glucocorticoid receptor (Homo sapiens, UniProt P04150)
T1 sequence (P04150 whole entry): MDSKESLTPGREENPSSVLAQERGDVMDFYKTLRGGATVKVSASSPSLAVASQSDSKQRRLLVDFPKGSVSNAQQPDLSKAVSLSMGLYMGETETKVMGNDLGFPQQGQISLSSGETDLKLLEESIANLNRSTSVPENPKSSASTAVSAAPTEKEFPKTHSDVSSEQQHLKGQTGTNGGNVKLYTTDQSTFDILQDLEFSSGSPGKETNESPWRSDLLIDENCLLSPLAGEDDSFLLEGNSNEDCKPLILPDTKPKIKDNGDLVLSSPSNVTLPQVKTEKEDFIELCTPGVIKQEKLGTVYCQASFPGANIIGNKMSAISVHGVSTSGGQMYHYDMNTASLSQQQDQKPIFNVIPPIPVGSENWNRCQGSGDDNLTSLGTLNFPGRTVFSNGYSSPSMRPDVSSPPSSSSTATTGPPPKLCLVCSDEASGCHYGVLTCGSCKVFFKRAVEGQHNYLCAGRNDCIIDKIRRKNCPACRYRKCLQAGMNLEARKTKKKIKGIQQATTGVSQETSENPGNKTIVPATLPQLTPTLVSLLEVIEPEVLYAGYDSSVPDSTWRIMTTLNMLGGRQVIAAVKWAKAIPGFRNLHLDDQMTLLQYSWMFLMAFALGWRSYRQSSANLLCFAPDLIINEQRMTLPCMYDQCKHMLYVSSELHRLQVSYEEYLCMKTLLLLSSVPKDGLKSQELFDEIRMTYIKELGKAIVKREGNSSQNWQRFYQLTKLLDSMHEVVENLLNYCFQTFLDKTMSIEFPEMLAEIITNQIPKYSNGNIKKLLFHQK

Homo sapiens [2] = organism: Homo sapiens; test: Relative potency for human glucocorticoid and progesterone receptors
Homo sapiens [3] = organism: Homo sapiens; test: Relative potency for human estrogen and progesterone receptors
Glucocorticoid receptor [4] = target: T1, Glucocorticoid receptor; test: Inhibition of Dexamethasone binding to human glucocorticoid receptor expressed in baculovirus […] cells
[5] = target: T2, Progesterone receptor (Homo sapiens) (UniProt P06401); test: Percent agonistic effect towards human progesterone receptor in CV-1 cells; type: functional, cell-based
T2 sequence (whole entry): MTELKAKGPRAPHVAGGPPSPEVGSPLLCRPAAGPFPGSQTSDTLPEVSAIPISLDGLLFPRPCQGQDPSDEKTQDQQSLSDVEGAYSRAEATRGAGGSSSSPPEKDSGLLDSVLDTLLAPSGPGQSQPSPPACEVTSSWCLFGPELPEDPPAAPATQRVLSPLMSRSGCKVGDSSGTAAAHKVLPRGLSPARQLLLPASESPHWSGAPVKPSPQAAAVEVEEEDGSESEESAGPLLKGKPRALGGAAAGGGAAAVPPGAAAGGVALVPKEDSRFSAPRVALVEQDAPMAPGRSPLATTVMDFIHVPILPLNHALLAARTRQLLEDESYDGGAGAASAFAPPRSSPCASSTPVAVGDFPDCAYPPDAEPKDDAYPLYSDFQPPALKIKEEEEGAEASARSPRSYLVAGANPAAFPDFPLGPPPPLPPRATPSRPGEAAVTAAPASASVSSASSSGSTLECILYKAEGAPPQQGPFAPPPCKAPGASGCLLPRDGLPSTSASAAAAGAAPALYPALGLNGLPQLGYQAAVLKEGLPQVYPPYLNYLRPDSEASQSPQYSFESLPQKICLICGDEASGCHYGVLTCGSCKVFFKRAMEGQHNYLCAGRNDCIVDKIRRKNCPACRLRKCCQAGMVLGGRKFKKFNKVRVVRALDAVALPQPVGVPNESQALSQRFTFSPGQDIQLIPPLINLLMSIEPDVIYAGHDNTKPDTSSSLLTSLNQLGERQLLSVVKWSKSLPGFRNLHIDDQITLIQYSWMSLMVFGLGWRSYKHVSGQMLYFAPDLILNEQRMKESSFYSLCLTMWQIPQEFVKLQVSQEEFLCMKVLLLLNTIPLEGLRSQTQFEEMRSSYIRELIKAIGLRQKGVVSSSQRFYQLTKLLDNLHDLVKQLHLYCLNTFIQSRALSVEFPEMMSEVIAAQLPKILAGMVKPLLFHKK

[6] = target: T2, Progesterone receptor (Homo sapiens); test: Percent agonistic effect towards human progesterone receptor in T47D breast cancer cells; type: functional, cell-based
Homo sapiens [7] = organism: Homo sapiens; test: Relative potency for human mineralocorticoid and progesterone receptors
Progesterone receptor [8] = target: T3, Progesterone receptor (Homo sapiens, UniProt P06401); test: Binding affinity towards human progesterone receptor A isoform using progesterone as radioligand
T3 sequence (P06401 whole entry): T2 sequence (whole entry)

Estrogen receptor [9] = target: T4, Estrogen receptor (Homo sapiens, UniProt Q92731+P03372)
Progesterone receptor [10] = target: T3, Progesterone receptor; test: Agonistic activity against human progesterone receptor in T47D breast cancer cells; type: functional, cell-based
Progesterone receptor [11] = target: T3, Progesterone receptor; test: Agonistic activity against human progesterone receptor in CV-1 cells; type: functional, cell-based
Androgen receptor [12] = target: T5, Androgen receptor (Homo sapiens, UniProt P10275); test: biochemical
T5 sequence (P10275 whole entry): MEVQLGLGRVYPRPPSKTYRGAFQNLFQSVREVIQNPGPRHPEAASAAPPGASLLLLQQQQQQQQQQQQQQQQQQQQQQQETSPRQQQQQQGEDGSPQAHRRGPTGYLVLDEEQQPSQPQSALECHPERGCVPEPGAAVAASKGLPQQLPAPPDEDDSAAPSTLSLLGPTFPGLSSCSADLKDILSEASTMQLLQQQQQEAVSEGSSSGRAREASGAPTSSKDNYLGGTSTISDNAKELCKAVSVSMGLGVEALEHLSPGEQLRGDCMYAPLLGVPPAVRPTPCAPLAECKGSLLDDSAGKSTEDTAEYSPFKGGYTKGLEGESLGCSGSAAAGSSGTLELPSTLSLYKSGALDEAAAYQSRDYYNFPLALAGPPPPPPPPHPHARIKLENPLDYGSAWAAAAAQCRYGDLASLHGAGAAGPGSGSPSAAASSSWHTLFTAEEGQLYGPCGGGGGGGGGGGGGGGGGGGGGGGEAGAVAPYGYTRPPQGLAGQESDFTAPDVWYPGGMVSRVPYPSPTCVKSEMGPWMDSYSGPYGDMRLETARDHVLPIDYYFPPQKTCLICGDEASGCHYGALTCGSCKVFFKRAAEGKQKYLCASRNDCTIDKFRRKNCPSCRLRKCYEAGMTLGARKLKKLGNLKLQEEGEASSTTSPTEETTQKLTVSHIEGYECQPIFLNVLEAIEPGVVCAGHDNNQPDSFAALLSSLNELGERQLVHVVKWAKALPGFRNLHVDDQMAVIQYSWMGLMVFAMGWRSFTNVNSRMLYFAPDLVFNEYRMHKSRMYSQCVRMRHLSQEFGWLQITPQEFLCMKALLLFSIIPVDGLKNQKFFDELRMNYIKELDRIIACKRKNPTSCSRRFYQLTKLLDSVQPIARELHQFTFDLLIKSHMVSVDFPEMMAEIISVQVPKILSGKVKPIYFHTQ

Androgen receptor [13] = target: T5, Androgen receptor
Estrogen receptor [14] = target: T4, Estrogen receptor; test: Antagonistic efficacy against human estrogen receptor; type: functional
Summary of the method: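 Cotransfection LUC reporter assay for hER. Antagonist efficacy is the % maximal inhibition of a standard agonist (estradiol is the reference agonist for hER) applied at its EC50.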

Homo sapiens [15] = organism: Homo sapiens; test: Relative potency for human androgen and progesterone receptors

**Q.** For CC1=CC(C)(C)Nc2ccc3c(c21)/C(=C/c1ccco1)Oc1ccc(F)cc1-3, which IC50 (Glucocorticoid receptor [1]) is on record?
**A.** 109 nM

**Q.** What about the Ratio (Homo sapiens [2]) of the same compound?
**A.** 64

**Q.** And the Ratio (Homo sapiens [3])?
**A.** 749

**Q.** And the Ki (Glucocorticoid receptor [4])?
**A.** 140 nM

**Q.** What about the Efficacy [5] of the same compound?
**A.** 138%

**Q.** What about the Efficacy [6] of the same compound?
**A.** 64%

**Q.** What about the Ratio (Homo sapiens [7]) of the same compound?
**A.** > 1000

**Q.** And the Ki (Progesterone receptor [8])?
**A.** 4.7 nM

**Q.** What about the IC50 (Estrogen receptor [9]) of the same compound?
**A.** 1273 nM

**Q.** And the EC50 (Progesterone receptor [10])?
**A.** 21 nM

**Q.** What about the EC50 (Progesterone receptor [11]) of the same compound?
**A.** 1.7 nM

**Q.** What about the Ki (Androgen receptor [12]) of the same compound?
**A.** > 1000 nM

**Q.** What about the IC50 (Androgen receptor [13]) of the same compound?
**A.** 258 nM

**Q.** And the Efficacy (Estrogen receptor [14])?
**A.** 51%

**Q.** And the Ratio (Homo sapiens [15])?
**A.** 152
